CHT allo act: allosteric activators of human choline transporter CHT; AID 488977; Q9GZV3; 0.49% of 310,000 active; B-score at 10 µM; CHT-expressing cells, membrane potential dye, choline EC20; hits give high values; LV-AA mutant CHT in HEK293 cells;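 active means initial fluorescence not abnormally high and integrated response B-score, plate-corrected, over 3 SD above library mean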
VLA-4 inh: inhibition in a human VLA-4 binding assay; P13612; VLA-4 expressing cells, ligand binding flow cytometry; inhibition, % (about 7 µM as worked out from the volumes in the protocol); 0.2% of 330,000 active; AID 2557; in the data active means inhibition above about 50%
Target sequence (P13612 whole entry, looked up): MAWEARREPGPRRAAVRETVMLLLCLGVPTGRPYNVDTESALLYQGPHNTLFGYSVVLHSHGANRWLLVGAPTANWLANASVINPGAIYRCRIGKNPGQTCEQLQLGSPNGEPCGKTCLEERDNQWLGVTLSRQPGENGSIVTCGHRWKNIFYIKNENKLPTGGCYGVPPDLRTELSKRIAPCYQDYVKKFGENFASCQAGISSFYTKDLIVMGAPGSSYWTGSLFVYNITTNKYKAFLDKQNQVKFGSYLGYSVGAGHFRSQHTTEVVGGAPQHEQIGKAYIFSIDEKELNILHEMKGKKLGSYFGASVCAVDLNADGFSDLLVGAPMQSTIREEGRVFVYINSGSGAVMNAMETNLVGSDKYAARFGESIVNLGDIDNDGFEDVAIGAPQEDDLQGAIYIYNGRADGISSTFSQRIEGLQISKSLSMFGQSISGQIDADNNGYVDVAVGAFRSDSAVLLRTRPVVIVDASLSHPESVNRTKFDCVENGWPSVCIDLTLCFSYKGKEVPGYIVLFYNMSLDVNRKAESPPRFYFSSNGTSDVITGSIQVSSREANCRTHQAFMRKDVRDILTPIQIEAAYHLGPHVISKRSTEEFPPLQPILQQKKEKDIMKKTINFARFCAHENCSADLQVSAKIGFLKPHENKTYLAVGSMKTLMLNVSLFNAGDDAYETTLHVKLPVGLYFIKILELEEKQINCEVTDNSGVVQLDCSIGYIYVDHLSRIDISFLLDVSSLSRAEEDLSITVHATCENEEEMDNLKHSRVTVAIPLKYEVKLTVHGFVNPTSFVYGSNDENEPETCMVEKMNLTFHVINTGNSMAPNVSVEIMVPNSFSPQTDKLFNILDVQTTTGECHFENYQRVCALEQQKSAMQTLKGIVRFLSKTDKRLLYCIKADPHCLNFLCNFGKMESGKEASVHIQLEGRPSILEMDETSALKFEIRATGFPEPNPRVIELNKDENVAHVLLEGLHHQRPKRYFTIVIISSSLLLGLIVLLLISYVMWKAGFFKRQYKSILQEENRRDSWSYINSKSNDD
T cell HTS: T cell immune modulation candidate; 2C CD8+ T cell-vesicle binding, flow cytometry; hits give low values; response (vesicle binding), % at 7 µM; 0.068% of 330,000 active;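 active means response, share of CD8 T cells binding vesicles, and their 90th percentile fluorescence all below set limits, cut at about 80% in these data, passing the limit was not always enough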;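 further: values below 100% mean blocked vesicle binding to the CD8+ T cells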
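material = purified 2C TCR transgenic mouse naive CD8+ T cells | controls = Unloaded micro-vesicles (low), QL9 vesicles with 0.7% DMSO (high) | detection = cytometric PE anti-B7-1 and Alexa647 anti-CD8 signals after 1% paraformaldehyde fixation | incubation = binding step 1.5 h, 37 °C, antibody labelling 20 min, ice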
CHT block: human CHT choline transport inhibition. CHT-expressing cells, membrane potential dye, choline response; hits give low values. B-score at 10 µM. Q9GZV3. 0.86% of 310,000 active;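 active means B-score over 3 SD under the library average, and starting fluorescence ratio not unusually high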;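 further: choline stimulus applied at its EC90 after an EC20 pre-addition; B-score computed on integrated fluorescence ratio after choline addition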
CHT block conf: human CHT inhibition, confirmatory screen; shares compounds with CHT block; 70% of 2,400 active; CHT activity remaining % of control (hits give low values), % at 10 µM; CHT-expressing cells, choline membrane potential dye; LV-to-AA substituted CHT, HEK293 cells; AID 493221;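 active means choline transporter activity left, mean of duplicates at 10 µM, below buffer-only control mean minus 3 SD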;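 further: depolarization triggered by choline at its EC90 following an EC20 pre-addition; 0% = hemicholinium-3 full block and 100% = buffer-only control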
HEK293 CHT ctr: CHT inhibitor counter-screen hit in parental HEK293 cells. shares compounds with CHT block. membrane potential dye, choline response; active = decrease or increase beyond buffer ±3SD. membrane potential ratio readout (active if shifted either direction beyond buffer ±3SD; no single direction) at 10 µM. 4% of 2,400 active;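 further: parental cells lack the transporter so any hit is non-specific; ratio is peak minus trough fluorescence over baseline after EC90 choline challenge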
* marks the source's active call; other numbers are inactive results. Hits are enriched below; roughly 1.5% of the tested compounds scored in any of these assays.

Results for CCC(Sc1nc2ccncc2[nH]1)C(=O)Nc1cc(Cl)ccc1C (centres undefined) ?
CHT allo act: inactive; VLA-4 inh: 35; T cell HTS: 652; CHT block: -5.9*; CHT block conf: inactive; HEK293 CHT ctr: inactive

How did O=C(NNC(=S)Nc1ccc(F)cc1)C1CC1c1ccc(Cl)cc1 (centres undefined) do in these assays?
CHT allo act: inactive; VLA-4 inh: 0; T cell HTS: 222; CHT block: -9.8*; CHT block conf: 14%*; HEK293 CHT ctr: inactive

What do the screens show for `O=C(CCCOc1ccccc1)NC(=S)Nc1ccccc1`?
CHT allo act: inactive; VLA-4 inh: 17; T cell HTS: 240; CHT block: inactive

How did COc1ccc(/C=C/C(=O)Nc2ccc(NC(C)=O)cc2)cc1S(=O)(=O)N1CCOCC1 do in these assays?
CHT allo act: inactive; VLA-4 inh: 5; T cell HTS: 367; CHT block: inactive

What do the screens show for `CCCCC(=O)Nc1cc(Cl)ccc1C(=O)O`?
CHT allo act: inactive; VLA-4 inh: -4; T cell HTS: 327; CHT block: inactive

What do the screens show for `O=C(Nc1ccccn1)C1CCCN1S(=O)(=O)c1ccc(Cl)cc1` (centres undefined)?
CHT allo act: inactive; VLA-4 inh: 3; T cell HTS: 183; CHT block: inactive

How did Cc1cc(C)c(Cn2c3ccccc3c3cnn(CC(=O)NCCN4CCOCC4)c(=O)c32)c(C)c1 do in these assays?
CHT allo act: inactive; VLA-4 inh: 5; T cell HTS: 92; CHT block: -12*; CHT block conf: 15%*; HEK293 CHT ctr: inactive

Results for COc1cc(/C=C2/C(=O)ON=C2c2ccccc2)ccc1O ?
CHT allo act: inactive; VLA-4 inh: 2; T cell HTS: 266; CHT block: -6.7*; CHT block conf: 37%*; HEK293 CHT ctr: inactive

Results for CCOCCCn1c(SCC(=O)Nc2cccc(S(=O)(=O)NC3=NCCCCC3)c2)nc2ccccc2c1=O ?
CHT allo act: inactive; VLA-4 inh: 13; T cell HTS: 155; CHT block: -6.4*; CHT block conf: inactive; HEK293 CHT ctr: inactive

Results for Cc1sc2nc(CN3CCC(C)CC3)nc(Cl)c2c1C ?
CHT allo act: inactive; VLA-4 inh: -11; T cell HTS: 206; CHT block: inactive

What do the screens show for `O=C(C[n+]1cc(Br)cc2ccccc21)c1ccc(Cl)cc1`?
CHT allo act: inactive; VLA-4 inh: -60; T cell HTS: 403; CHT block: -6.9*; CHT block conf: 32%*; HEK293 CHT ctr: inactive

Results for O=C(CNC(=O)C1CCCCC1)NCc1ccco1 ?
CHT allo act: inactive; VLA-4 inh: 3; T cell HTS: 202; CHT block: inactive

Results for Cc1ccc(C)c(C(C)NC(=O)Cc2cccs2)c1 (centres undefined) ?
CHT allo act: inactive; VLA-4 inh: 2; T cell HTS: 389; CHT block: inactive

What do the screens show for `O=C(N/N=C/c1sc2ccccc2c1O)c1ccccc1`?
CHT allo act: inactive; VLA-4 inh: -3; T cell HTS: 120; CHT block: -20*; CHT block conf: -81%*; HEK293 CHT ctr: -55*

How did Cc1ccc(C(=O)NCC(=O)OCC(=O)Nc2ccccc2C#N)s1 do in these assays?
CHT allo act: inactive; VLA-4 inh: 0; T cell HTS: 0; CHT block: -13*; CHT block conf: 65%*; HEK293 CHT ctr: inactive

How did Cc1cccc(C(=O)N[C@H](C(=O)Nc2ncc(C)s2)C(C)C)c1 do in these assays?
CHT allo act: inactive; VLA-4 inh: 4; T cell HTS: 290; CHT block: -11*; CHT block conf: inactive; HEK293 CHT ctr: inactive

What do the screens show for `COc1ccccc1-c1cc(C(F)(F)F)nc(S(=O)(=O)CCCC(=O)NC(C)C)n1`?
CHT allo act: inactive; VLA-4 inh: 41; T cell HTS: 469; CHT block: inactive

How did Cc1ccc(NC(=O)COCC(=O)Nc2ccc(F)cc2)cc1 do in these assays?
CHT allo act: inactive; VLA-4 inh: 8; T cell HTS: 305; CHT block: inactive

Results for CCN(CC)C(=O)N1CCN(S(=O)(=O)c2ccc(C)c(C)c2)CC1 ?
CHT allo act: inactive; VLA-4 inh: -15; T cell HTS: 230; CHT block: -7.4*; CHT block conf: 37%*; HEK293 CHT ctr: inactive

What do the screens show for `Cc1ccc(N(C)S(=O)(=O)c2c(C)noc2/C=C/N(C)C)cc1`?
CHT allo act: inactive; VLA-4 inh: 6; T cell HTS: 310; CHT block: inactive

What do the screens show for `COc1ccc2nc(C)cc(SCC(=O)O)c2c1`?
CHT allo act: inactive; VLA-4 inh: 7; T cell HTS: 392; CHT block: inactive

What do the screens show for `Cc1cccc(CC(Cc2nc3ccccc3[nH]2)c2nc3ccccc3[nH]2)c1` (centres undefined)?
CHT allo act: inactive; VLA-4 inh: 12; T cell HTS: 377; CHT block: -9*; CHT block conf: 59%*; HEK293 CHT ctr: inactive

How did Cc1cc2c(cc(C(=O)N3CCC(C(=O)NC4CCCC4)CC3)n2Cc2c(F)cccc2Cl)o1 do in these assays?
CHT allo act: inactive; VLA-4 inh: 0; T cell HTS: 218; CHT block: -6.6*; CHT block conf: inactive; HEK293 CHT ctr: inactive

What do the screens show for `CCCN(CC(=O)Nc1cc(Cl)ccc1Cl)C(=O)CN1C(=O)C2CCCCC2C1=O` (centres undefined)?
CHT allo act: inactive; VLA-4 inh: -6; T cell HTS: 86; CHT block: inactive

Results for Cc1ccc2nc(-c3ccc(NC(=S)NC(=O)C(C)C)cc3)sc2c1 ?
CHT allo act: inactive; VLA-4 inh: 22; T cell HTS: 243; CHT block: inactive

How did O=C(Nc1ccccc1Br)C1CCCN1S(=O)(=O)c1cccc2nsnc12 (centres undefined) do in these assays?
CHT allo act: inactive; VLA-4 inh: 5; T cell HTS: 684; CHT block: -7.9*; CHT block conf: 23%*; HEK293 CHT ctr: inactive

What do the screens show for `CC(C)(C)OC(=O)C[C@H]1C/C=C\C[C@H](CC(=O)N(CCO)Cc2ccccc2)C(=O)N[C@@H](Cc2ccccc2)COC1=O`?
VLA-4 inh: 1; T cell HTS: 504

How did O=C(O)c1cccc(S(=O)(=O)N2CCN(C(c3ccccc3)c3ccccc3)CC2)c1 do in these assays?
CHT allo act: inactive; VLA-4 inh: -1; T cell HTS: 120; CHT block: inactive

Source: PubChem
